From ChEMBL document CHEMBL1147088, “Small molecule obatoclax (GX15-070) antagonizes MCL-1 and overcomes MCL-1-mediated resistance to apoptosis” (Proc Natl Acad Sci U S A, 2007)
Each block holds one compound with its values, some of them ahead of it. The source made the active and inactive calls. The rule behind the calls is not given here.

Columns and labels:
Saccharomyces cerevisiae [1] = assay: Growth inhibition of Saccharomyces cerevisiae W301; assay type: functional, organism-based
Outline: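 W301 yeast transformed with BCL-family/BAX/BAK or control vectors, then grown in synthetic complete medium with 2% raffinose and 2% galactose. Seeded at 0.01 OD units and shaken 48 h at 30°C. Compound or vehicle was added to growth medium with final DMSO 0.67%. Cell density was the read-out, and IC50 values were recorded.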

[2] = molecular target: Apoptosis regulator Bcl-2 (Homo sapiens, UniProt P10415); assay: Binding affinity to BCL2
Chain of Apoptosis regulator Bcl-2 (P10415 whole entry): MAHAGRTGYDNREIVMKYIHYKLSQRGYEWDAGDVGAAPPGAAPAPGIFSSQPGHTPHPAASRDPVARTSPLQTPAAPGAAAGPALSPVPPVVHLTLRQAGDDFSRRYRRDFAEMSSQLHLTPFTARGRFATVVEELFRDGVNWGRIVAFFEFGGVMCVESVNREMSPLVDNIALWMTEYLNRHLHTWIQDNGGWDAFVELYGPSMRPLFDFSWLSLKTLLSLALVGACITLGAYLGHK

Epithelial cell = assay: […] in Bax and Bak double knock out E1A/p53DN-transformed mouse kidney epithelial cells assessed as caspase-3 activation at 2.0 uM; assay type: functional, cell-based
Mus musculus [3] = assay: Toxicity in BALB/c mouse bearing mouse 4T1 cells xenografts assessed as survivability at 2 mg/kg, ip administered once in 3 days for 5 times after 14 days; assay type: organism-based; design: dose 2 mg/kg, route intraperitoneal; conditions: in vivo, 336 h
Outline: (§1)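 Tumor-bearing mice as in the xenograft study (BALB/c with 4T1; CB17 SCID with C33A, PC3, SW480), 8 per cohort, dosed i.p. once every 3 days ×5. Body weight measured three times weekly; animal deaths and weight change recorded 14 days after first injection.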

[4] = molecular target: Induced myeloid leukemia cell differentiation protein Mcl-1 (Homo sapiens, UniProt Q07820); assay: Inhibition of BH3 peptide binding to human recombinant MCL1 by fluorescence polarization assay
Chain of Induced myeloid leukemia cell differentiation protein Mcl-1 (Q07820 whole entry): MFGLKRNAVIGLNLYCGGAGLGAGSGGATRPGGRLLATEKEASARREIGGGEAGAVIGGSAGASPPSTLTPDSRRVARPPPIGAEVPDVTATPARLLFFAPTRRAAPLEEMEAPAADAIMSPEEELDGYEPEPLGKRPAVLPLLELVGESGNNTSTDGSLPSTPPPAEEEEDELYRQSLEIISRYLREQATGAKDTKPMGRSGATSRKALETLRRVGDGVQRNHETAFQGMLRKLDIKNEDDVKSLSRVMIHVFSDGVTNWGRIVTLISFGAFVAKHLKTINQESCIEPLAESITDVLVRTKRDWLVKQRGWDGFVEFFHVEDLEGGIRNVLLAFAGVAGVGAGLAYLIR

Eu-Myc [5] = assay: Induction of apoptosis in mouse Eu-Myc cells overexpressing MCL1 assessed as inhibition of colony formation at 1 uM; assay type: functional, cell-based
SK-MEL-5 [6] = assay: Disruption of BCL2-BIM interaction in mitochondria of human SKMel5 cells 5 hrs by immunoprecipitation; assay type: functional, cell-based
SK-MEL-5 [7] = assay: Inhibition of MCL1-BAK interaction in mitochondria of human SKMel5 cells at 10 nM; assay type: functional, cell-based
Mus musculus [8] = assay: Toxicity in BALB/c mouse bearing mouse 4T1 cells xenografts assessed as weight change at 2 mg/kg, ip administered once in 3 days for 5 times after 14 days; assay type: organism-based; design: dose 2 mg/kg, route intraperitoneal; conditions: in vivo, 336 h; outline: as §1
Saccharomyces cerevisiae [9] = assay: Antagonism of BAX/BAK dependent BCL pathway-mediated inhibition of Saccharomyces cerevisiae W301; assay type: functional, organism-based
Outline: (§2)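 W301 yeast transformed with the indicated vectors; cultures in synthetic complete medium with 2% raffinose and 2% galactose, seeded at 0.01 OD units, compound or vehicle added (0.67% DMSO final). Cell density read after 48 h shaking at 30°C.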

Mus musculus [10] = assay: Toxicity in CB17 SCID mouse bearing human SW480 cells xenografts assessed as survivability at 2 mg/kg, ip administered once in 3 days for 5 times after 14 days; assay type: organism-based; design: dose 2 mg/kg, route intraperitoneal; conditions: in vivo, 336 h; outline: as §1
Saccharomyces cerevisiae [11] = assay: Antagonism of BCL pathway-mediated inhibition of Saccharomyces cerevisiae W301 in absence of BAX/BAK; assay type: functional, organism-based; outline: as §2
Eu-Myc [12] = assay: Induction of apoptosis in mouse Eu-Myc cells overexpressing A1 assessed as inhibition of cell survivability at 1 uM; assay type: functional, cell-based
E1A/p53DN [13] = assay: Increase in inhibition of MCL1 -/- in mouse Bim transformed E1A/p53DN cells; assay type: functional, cell-based
SK-MEL-5 [14] = assay: Reduction in MCL1-BAK interaction in mitochondria of human SKMel5 cells at 1 uM after 5 hrs by immunoprecipitation; assay type: functional, cell-based
Bcl-2-like protein 2 = molecular target: T1, Bcl-2-like protein 2 (Homo sapiens, UniProt Q92843); assay: Inhibition of BH3 peptide binding to human recombinant BCL-w by fluorescence polarization assay
T1 sequence (Q92843 whole entry): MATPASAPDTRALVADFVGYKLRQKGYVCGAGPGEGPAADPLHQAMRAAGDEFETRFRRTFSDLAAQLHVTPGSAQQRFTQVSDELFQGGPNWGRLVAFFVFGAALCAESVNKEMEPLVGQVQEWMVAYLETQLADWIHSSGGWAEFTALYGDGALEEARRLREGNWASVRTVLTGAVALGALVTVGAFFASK

Mus musculus [15] = assay: Toxicity in CB17 SCID mouse bearing human SW480 cells xenografts assessed as weight change at 2 mg/kg, ip administered once in 3 days for 5 times after 14 days; assay type: organism-based; design: dose 2 mg/kg, route intraperitoneal; conditions: in vivo, 336 h; outline: as §1
B16-F1 = assay: Reversal of MCL1 mediated resistance to bortezomib in mouse B16-F1 cells assessed as cell death; assay type: functional, cell-based
4T1 = assay: Antitumor activity in BALB/c mouse bearing mouse 4T1 cells xenografts at 2 mg/kg, ip administered once in 3 days for 5 times after 14 days; assay type: functional; conditions: route intraperitoneal
Outline: (§3)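 Female mice, 6–8 weeks (BALB/c for 4T1; CB17 SCID for C33A, PC3, SW480), given s.c. flank cells in PBS. Dosing i.p. once every 3 days ×5, starting day 7 (SW480), 14 (C33A) or 8 (PC3, 4T1). Tumor size measured thrice weekly, volume = length × width²/2, 8 animals/cohort; T/C (mean tumor size change treated ÷ control) at 14 days after first dose.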

Bcl-2-like protein 10 = molecular target: T2, Bcl-2-like protein 10 (Homo sapiens, UniProt Q9HD36); assay: Inhibition of BH3 peptide binding to human recombinant BCL-b by fluorescence polarization assay
T2 sequence (Q9HD36 whole entry): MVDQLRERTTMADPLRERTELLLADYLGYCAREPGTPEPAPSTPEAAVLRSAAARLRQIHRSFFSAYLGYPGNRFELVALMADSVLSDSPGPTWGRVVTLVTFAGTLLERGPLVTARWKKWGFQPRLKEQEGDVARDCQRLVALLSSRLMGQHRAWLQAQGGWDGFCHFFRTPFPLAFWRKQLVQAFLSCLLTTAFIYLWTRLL

PC-3 = assay: Antitumor activity in CB17 SCID mouse bearing human PC3 cells xenografts at 2 mg/kg, ip administered once in 3 days for 5 times after 14 days; assay type: functional; conditions: route intraperitoneal; outline: as §3
C-33-A = assay: Antitumor activity in CB17 SCID mouse bearing human C33A cells xenografts at 2 mg/kg, ip administered once in 3 days for 5 times after 14 days; assay type: functional; conditions: route intraperitoneal; outline: as §3
Bcl-2-related protein A1 = molecular target: T3, Bcl-2-related protein A1 (Homo sapiens, UniProt Q16548); assay: Inhibition of BH3 peptide binding to human recombinant A1 by fluorescence polarization assay
T3 sequence (Q16548 whole entry): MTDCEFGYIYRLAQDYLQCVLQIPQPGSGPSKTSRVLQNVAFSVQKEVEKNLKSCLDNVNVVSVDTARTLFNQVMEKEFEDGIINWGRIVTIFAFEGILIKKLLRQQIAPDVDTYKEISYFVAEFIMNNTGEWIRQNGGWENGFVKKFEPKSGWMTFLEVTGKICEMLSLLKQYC

Eu-Myc [16] = assay: Induction of apoptosis in mouse Eu-Myc cells overexpressing BCL2 assessed as inhibition of cell survivability at 1 uM; assay type: functional, cell-based
SW480 = assay: Antitumor activity in CB17 SCID mouse bearing human SW480 cells xenografts at 2 mg/kg, ip administered once in 3 days for 5 times after 14 days; assay type: functional; conditions: route intraperitoneal; outline: as §3
Mus musculus [17] = assay: Toxicity in CB17 SCID mouse bearing human C33A cells xenografts assessed as weight change at 2 mg/kg, ip administered once in 3 days for 5 times after 14 days; assay type: organism-based, C-33-A; design: dose 2 mg/kg, route intraperitoneal; conditions: in vivo, 336 h; outline: as §1
E1A/p53DN [18] = assay: Increase in inhibition of MCL1 +/+ in mouse Bim transformed E1A/p53DN cells; assay type: functional, cell-based
Eu-Myc [19] = assay: Induction of apoptosis in mouse Eu-Myc cells overexpressing A1 assessed as inhibition of colony formation at 1 uM; assay type: functional, cell-based
KB [20] = assay: Reversal of MCL1 mediated resistance to ABT-737 in BCL2 overexpressing human KB cells assessed as cell death; assay type: functional, cell-based
KB [21] = assay: Release of cytochrome c in mitochondria of human KB cells at 2 uM; assay type: functional, cell-based
Outline: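 Mitochondria isolated from KB cells were incubated 30 min at 37°C with DMSO or compound, then reisolated. Mitochondrial pellet and post-mitochondrial supernatant were analysed by SDS/PAGE and cytochrome c immunoblot, with actin and a control protein as loading controls.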

Mus musculus [22] = assay: Toxicity in CB17 SCID mouse bearing human C33A cells xenografts assessed as survivability at 2 mg/kg, ip administered once in 3 days for 5 times after 14 days; assay type: organism-based, C-33-A; design: dose 2 mg/kg, route intraperitoneal; conditions: in vivo, 336 h; outline: as §1
Mus musculus [23] = assay: Toxicity in CB17 SCID mouse bearing human PC3 cells xenografts assessed as survivability at 2 mg/kg, ip administered once in 3 days for 5 times after 14 days; assay type: organism-based, PC-3; design: dose 2 mg/kg, route intraperitoneal; conditions: in vivo, 336 h; outline: as §1
Eu-Myc [24] = assay: Induction of apoptosis in mouse Eu-Myc cells overexpressing BCL2 assessed as inhibition of colony formation at 1 uM; assay type: functional, cell-based
Eu-Myc [25] = assay: Induction of apoptosis in mouse Eu-Myc cells overexpressing MCL1 assessed as inhibition of cell survivability at 1 uM; assay type: functional, cell-based
Mus musculus [26] = assay: Toxicity in CB17 SCID mouse bearing human PC3 cells xenografts assessed as weight change at 2 mg/kg, ip administered once in 3 days for 5 times after 14 days; assay type: organism-based, PC-3; design: dose 2 mg/kg, route intraperitoneal; conditions: in vivo, 336 h; outline: as §1

Structure (SMILES): CC[C@@]1(O)C(=O)OCc2c1cc1n(c2=O)Cc2cc3ccccc3nc2-1 [CAMPTOTHECIN]
IC50 (Saccharomyces cerevisiae [1]): > 200000 nM

Structure (SMILES): Oc1cc(O)c2c(c1)O[C@H](c1ccc(O)c(O)c1)[C@H](O)C2 [CATECHIN]
Ki [2]: > 100000 nM

Structure (SMILES): COc1cccc2c1C(=O)c1c(O)c3c(c(O)c1C2=O)C[C@@](O)(C(=O)CO)C[C@@H]3O[C@H]1C[C@H](N)[C@H](O)[C@H](C)O1 [DOXORUBICIN]
IC50 (Saccharomyces cerevisiae [1]): 10000 nM

Ki [2]: 229 nM
Structure (SMILES): O=C(O[C@@H]1Cc2c(O)cc(O)cc2O[C@@H]1c1ccc(O)c(O)c1)c1cc(O)c(O)c(O)c1 [EPICATECHIN GALLATE]

Structure (SMILES): Oc1cc(O)c2c(c1)O[C@H](c1cc(O)c(O)c(O)c1)[C@H](O)C2 [EPIGALLOCATECHIN]
Ki [2]: > 100000 nM

Structure (SMILES): O=C(O[C@@H]1Cc2c(O)cc(O)cc2O[C@@H]1c1cc(O)c(O)c(O)c1)c1cc(O)c(O)c(O)c1 [EPIGALOCATECHIN GALLATE]
Ki [2]: 234 nM

Ki [4]: 1000 nM
Ki (Bcl-2-like protein 2): 1000 nM
Ki (Bcl-2-like protein 10): 1000 nM
Ki (Bcl-2-related protein A1): 1000 nM
Structure (SMILES): COC1=CC(c2cc3ccccc3[nH]2)=N/C1=C\c1[nH]c(C)cc1C [OBATOCLAX]
Activity (Epithelial cell): Active
Activity (Mus musculus [3]): Non-toxic
Activity (Eu-Myc [5]): Active
Activity (SK-MEL-5 [6]): Active
Activity (SK-MEL-5 [7]): Active
Activity (Mus musculus [8]): 1%
Activity (Saccharomyces cerevisiae [9]): Active
Activity (Mus musculus [10]): Non-toxic
Activity (Saccharomyces cerevisiae [11]): inactive
Activity (Eu-Myc [12]): Active
Activity (E1A/p53DN [13]): Active
Activity (SK-MEL-5 [14]): Active
Activity (Mus musculus [15]): 3%
Activity (B16-F1): Active
Activity (4T1): 42%
Activity (PC-3): 28%
Activity (C-33-A): 11%
Activity (Eu-Myc [16]): Active
Activity (SW480): 35%
Activity (Mus musculus [17]): 7%
Activity (E1A/p53DN [18]): Active
Activity (Eu-Myc [19]): Active
Activity (KB [20]): Active
Activity (KB [21]): inactive
Activity (Mus musculus [22]): Non-toxic
Activity (Mus musculus [23]): Non-toxic
Activity (Eu-Myc [24]): Active
Activity (Eu-Myc [25]): Active
Activity (Mus musculus [26]): 10%

Ki [2]: 692 nM
Structure (SMILES): O=c1c(O)cc([C@H]2Oc3cc(O)cc(O)c3C[C@H]2O)cc2c([C@H]3Oc4cc(O)cc(O)c4C[C@H]3O)cc(O)c(O)c12 [THEAFLAVIN]
